The values that follow come from paper PMC2233693 (The Journal of General Physiology, 2000).

What all share (format): biochemical
Assay [1] deals with T1, wild-type bovine olfactory CNG channel (α3 subunit) (Bos taurus, UniProt Q03041).
T1 sequence (Q03041 1-663): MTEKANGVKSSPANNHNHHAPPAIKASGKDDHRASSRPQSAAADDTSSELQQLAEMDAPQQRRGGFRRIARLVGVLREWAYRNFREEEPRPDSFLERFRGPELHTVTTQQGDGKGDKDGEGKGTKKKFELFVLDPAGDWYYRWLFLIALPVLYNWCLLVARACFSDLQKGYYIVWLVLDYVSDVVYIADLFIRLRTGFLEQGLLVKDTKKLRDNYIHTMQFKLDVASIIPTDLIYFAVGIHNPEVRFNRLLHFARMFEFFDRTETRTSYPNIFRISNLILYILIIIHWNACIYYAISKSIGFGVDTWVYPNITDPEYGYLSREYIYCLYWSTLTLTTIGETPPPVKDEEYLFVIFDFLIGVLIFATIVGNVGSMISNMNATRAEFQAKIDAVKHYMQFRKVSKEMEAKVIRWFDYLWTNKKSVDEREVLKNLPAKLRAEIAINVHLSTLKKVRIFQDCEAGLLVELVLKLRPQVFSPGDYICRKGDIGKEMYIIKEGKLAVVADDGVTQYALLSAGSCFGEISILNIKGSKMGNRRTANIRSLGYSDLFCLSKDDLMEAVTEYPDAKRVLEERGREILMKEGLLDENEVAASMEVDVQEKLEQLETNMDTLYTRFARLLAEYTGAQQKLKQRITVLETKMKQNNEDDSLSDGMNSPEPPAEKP

The target of assay [2] is T2, E340D mutant bovine olfactory CNG channel (Bos taurus, UniProt Q03041, E340D).
T2 sequence (Q03041 1-663 E340D): T1 sequence (Q03041 1-663) with E340D
As to the kind of experiment: Blockage of macroscopic current by external Ca2+ or Mg2+, outside-out patches. The settings on record: for Ki: mean ± SD. A digest of the protocol:
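Xenopus oocytes injected with wild-type or mutant channel mRNA; outside-out patches with 100 μM cGMP in the pipette. Bath: 110 mM NaCl, 2 mM EDTA, 10 mM HEPES, pH 7.4, plus Ca2+ (NTA-buffered) or Mg2+ (EDTA-buffered); unbuffered above 0.1 mM. Five 1-s ramps (−80 to +80 mV) averaged, leak subtracted. Current normalised to divalent-free current at the same voltage, Hill-fitted per patch; Ki and n given as mean ± SD.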

In assay [3] the target is T3, E340G mutant bovine olfactory CNG channel (Bos taurus, UniProt Q03041, E340G).
T3 sequence (Q03041 1-663 E340G): T1 sequence (Q03041 1-663) with E340G

[4] abbreviates: read-out: K 1/2,cG, −80 mV, single patch, Fig. 1 fit.
The mark [5] stands for this setting: −80 mV, single patch, Fig. 1 fit.

Numbering of substitutions follows the chain as printed. Read-outs that look alike come from different tables or passages of the source.

On to `[Ca+2]` [Ca^2+], for which the “effect of external Ca2+ on K 1/2 for cAMP or cGMP” value in assay [1] (1 mM Ca2+ in the patch pipette) and in assay [3] (1 mM Ca2+ in the patch pipette) was “did not significantly affect K 1/2” in each case. The “n, Hill coefficient of blockage” value in assay [2] (external Ca2+, +80 mV) worked out at 1.3 ± 0.5; in assay [2] (external Ca2+, −80 mV) it was 1.2 ± 0.5. In addition, the inhibition constant Ki in assay [2] (external Ca2+, +80 mV) stood at 18 ± 10 µM; in assay [2] (external Ca2+, −80 mV), 47 ± 7 µM.

For the molecule `[Mg+2]` [Mg^2+], the “n, Hill coefficient of blockage” value in assay [2] (external Mg2+, +80 mV) came out at 0.9 ± 0.2; in assay [2] (external Mg2+, −80 mV), 0.7 ± 0.2. Moreover, the Ki in assay [2] (external Mg2+, +80 mV) was 155 ± 56 µM; in assay [2] (external Mg2+, −80 mV), 53 ± 17 µM.

For `Nc1nc2c(ncn2[C@@H]2O[C@@H]3COP(=O)(O)O[C@H]3[C@H]2O)c(=O)[nH]1` [cGMP], the results for the “n(−80 mV), Hill coefficient” value in assay [1] (cGMP) and in assay [3] (cGMP) were 2.7 ± 0.2 and 1.8 ± 0.4, respectively. In addition, the “I(−80 mV)/I(+80 mV)” value is 1.11 ± 0.03 in assay [1] (cGMP-gated current) and 0.79 ± 0.09 in assay [3] (cGMP-gated current). The EC50 in assay [1] (read-out: K 1/2, cGMP, +80 mV) amounted to 2600 ± 600 nM; in assay [1] (read-out: K 1/2, cGMP, −80 mV) it was 2500 ± 500 nM; in assay [1] (setting [4]) it was 3200 nM; in assay [3] (read-out: K 1/2, cGMP, +80 mV) it was 13 ± 1.5 µM; in assay [3] (read-out: K 1/2, cGMP, −80 mV) it was 15 ± 1.6 µM; in assay [3] (setting [4]), 18.5 µM. The entries for the “n cG” value in assay [1] (setting [5]) and in assay [3] (setting [5]) were 2.7 and 1.6, respectively.
